Key:
[1] = DPPH radical scavenging assay; details: mean±SD
In short: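 Test compound in methanol at 50, 75 and 100 was added to 0.005% (w/v) DPPH in methanol. Incubation was 45 min at room temperature, with absorbance read at 517 nm against a blank. Inhibition (%) = [(controlA − sampleA)/[…]]×100, where the control held all reagents except the test compound. Triplicate runs; IC50 taken from a fitted line to the plot.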

[2] = tested on: selected bacteria strains; assay: Disc diffusion method, overall statements on the selected bacteria strains; type: cell-based; details: selected Gram-positive and Gram-negative strains, inhibition zones
In short: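 Clinical isolates from Kirkuk Hospital were cultured on agar in Petri dishes. Test compound was dissolved in DMSO at 60 µg/mL, with DMSO alone tested alongside. Plates were incubated 24 h at 37 °C, pH 7.4±0.2. Inhibition-zone diameter around the disc was scored: − none; + 10–15 mm; ++ 15–20 mm; +++ ≥20 mm.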

Giardia intestinalis = assay: In vitro bioassay of antigiardial activity; type: cell-based; details: Giardia duodenalis, read-out: Antigiardial activity, IC50, Giardia intestinalis

SMILES | DPPH radical scavenging, inhibition at 50 µg/mL ([1]; compound concentration 50 µg/mL, 45 min, 517 nm) [%] | DPPH radical scavenging, inhibition at 75 µg/mL ([1]; compound concentration 75 µg/mL, 45 min, 517 nm) [%] | DPPH radical scavenging, inhibition at 100 µg/mL ([1]; compound concentration 100 µg/mL, 45 min, 517 nm) [%] | antibacterial activity (in words) [2] | IC50 (Giardia intestinalis) [µM] | DPPH radical scavenging, IC50 ([1]; fitted line to a plot, triplicate)
O=C1O[C@H]([C@@H](O)CO)C(O)=C1O [Ascorbic acid] | 78.01±0.75 | 81.01±0.85 | 84.21±0.41 |  |  | 
Cc1ncc([N+](=O)[O-])n1CCO [Metronidazole] |  |  |  | no antibacterial activity | 3.71 ± 0.27 | ns (No scavenging activity)

From publication PMC9989235 (Iranian Journal of Medical Sciences, 2023)
